ChEMBL document CHEMBL3627704, “Synthesis, quorum sensing inhibition and docking studies of 1,5-dihydropyrrol-2-ones” (Bioorg Med Chem, 2015)
Active and inactive are the calls of the source. The rule behind the calls is not given here.

System: Escherichia coli
Test: Inhibition of quorum sensing in Escherichia coli JB357 expressing green fluorescent protein assessed as reduction of OHHL-induced GFP expression after 2 hrs by fluorescence assay relative to OHHL
Outline: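 E. coli JB357 carrying Vibrio fischeri luxR-PluxI-gfp(ASV) reporter; OHHL at final 10, 20, 50 or 100 nM in culture medium, triplicate wells, with dihydropyrrol-2-one at 0–10 mg/mL. Incubated 2 h at 37 °C; GFP fluorescence read relative to solvent control (100%). ID40 taken for each OHHL level and plotted against OHHL. AIC40 is the gradient of the fit forced through origin (inhibitor mol : OHHL mmol).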

Structure (SMILES) | inhibition | Ratio
CCCCC1=C(Br)/C(=C/Br)N(Cc2ccccc2)C1=O | inactive | –
CCCCC1=C(Br)/C(=C/Br)N(c2ccccc2)C1=O | inactive | –
CCCCCCC1=CC(=C(Br)Br)N(CCCC)C1=O | inactive | –
CCCCC1=CC(=C(Br)Br)N(Cc2ccccc2)C1=O | – | 220
CC(C)CN1C(=O)C=C(Br)/C1=C/Br | inactive | –
CCCCCCN1C(=O)C=C(Br)C1=C(Br)Br | inactive | –
O=C1C=C(Br)C(=C(Br)Br)N1Cc1ccccc1 | – | 150
O=C1C=C(Br)/C(=C/Br)N1c1ccccc1 | inactive | –
CCCC(O)C1=CC(=C(Br)Br)N(Cc2ccccc2)C1=O (stereo unspecified) | inactive | –
CCCCC1=CC(=C(Br)Br)N(c2ccccc2)C1=O | – | 97
CCCCCCC1=C(Br)/C(=C/Br)N(Cc2ccccc2)C1=O | inactive | –
CCCC(O)C1=CC(=C(Br)Br)N(c2ccccc2)C1=O (stereo unspecified) | inactive | –
CCCCN1C(=O)C=C(Br)C1=C(Br)Br | inactive | –
CCCCCCC1=CC(=C(Br)Br)N(Cc2ccccc2)C1=O | – | 140
CCCCCCCCN1C(=O)C=C(Br)C1=C(Br)Br | inactive | –
CCCCCCC1=CC(=C(Br)Br)N(c2ccccc2)C1=O | – | 248
CCCCCCCCCCCCN1C(=O)C=C(Br)C1=C(Br)Br | inactive | –
CCCCCC(Br)C1=CC(=C(Br)Br)N(Cc2ccccc2)C1=O (stereo unspecified) | inactive | –

Structure (SMILES) | inhibition | Ratio
CCCCCC(O)C1=CC(=C(Br)Br)N(c2ccccc2)C1=O (stereo unspecified) | inactive | –
O=C1C=C(Br)/C(=C/Br)N1Cc1ccccc1 | – | 26
CCCCCCC1=C(Br)/C(=C/Br)N(c2ccccc2)C1=O | inactive | –
CCCCC1=CC(=C(Br)Br)N(CCCC)C1=O | inactive | –
CCCCC1=CC(=C(Br)Br)N(c2ccc(C)cc2)C1=O | inactive | –
CCCCCCC1=C(Br)/C(=C/Br)N(CCCC)C1=O | inactive | –
CCCC(Br)C1=CC(=C(Br)Br)N(Cc2ccccc2)C1=O (stereo unspecified) | inactive | –
CCCCCCCCCCCCN1C(=O)C=C(Br)/C1=C/Br | inactive | –
CCCCCC(O)C1=CC(=C(Br)Br)N(Cc2ccccc2)C1=O (stereo unspecified) | inactive | –
CCCCCC(Br)C1=CC(=C(Br)Br)N(c2ccccc2)C1=O (stereo unspecified) | inactive | –
CCCC(Br)C1=CC(=C(Br)Br)N(c2ccccc2)C1=O (stereo unspecified) | – | 1.95
CCCCCCCCN1C(=O)C=C(Br)/C1=C/Br | – | 20
O=C1C=C(Br)C2(CBr)OCCCN3C(=O)C=C(Br)C3(CBr)OCCCN12 (stereo unspecified) | – | 112
CC(C)CN1C(=O)C=C(Br)C1=C(Br)Br | – | 65
CCCCCCN1C(=O)C=C(Br)/C1=C/Br | inactive | –
CCCCC1=C(Br)/C(=C/Br)N(CCCC)C1=O | – | 279
O=C1C=C(Br)C2(CBr)OCCN3C(=O)C=C(Br)C3(CBr)OCCN12 (stereo unspecified) | – | 78
CCCCN1C(=O)C=C(Br)/C1=C/Br | – | 19
